Values joined by “and” are separate entries in the source; they are usually repeats but may differ in a detail not shown here. Equal entries are not always repeated.
Legend:
Nucleic Acid [1] = assay: (§1) Fraction of the observed equilibrium absorbance change accounted in the kinetic analysis.; type: nucleic-acid assay
Procedure, shortened: (§2)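 SDS-induced dissociation by stopped flow. Drug–calf thymus DNA complex (400 μM base pairs, 20 μM drug, 0.1 SHE) mixed 1:1 with 20 mM SDS (monomer) at 20 °C. Finals: 200 μM DNA, 10 μM drug, 10 mM SDS; D/P also 0.2. Absorbance followed at the visible maximum. Time constants and % amplitudes obtained from exponential fitting. Fraction = resolved amplitude over equilibrium absorbance change on SDS addition.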

Nucleic Acid [2] = assay: Time constant describing the association profile of calf thymus DNA-drug complexes in 0.1 SHE buffer at 20 degree C after 3 min; type: nucleic-acid assay
Procedure, shortened: (§3)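 Stopped-flow association to sonicated calf thymus DNA (~10^6 MW) in 0.1 SHE at 20 °C. Final DNA 200 μM base pairs and final drug 10 μM (ratio 0.05); D/P also varied to 0.10 and 0.20. Absorbance followed at the drug's visible maximum. Traces deconvoluted into exponentials by curve stripping; at least six runs analysed separately and averaged. Amplitudes given as % of summed amplitudes.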

Nucleic Acid [3] = assay: Time constant describing the association profile of calf thymus DNA-drug complexes in 0.1 SHE buffer at 20 degree C after 1 min; type: nucleic-acid assay; procedure, shortened: as §3
Nucleic Acid [4] = assay: Association constant for binding to poly(dG-dC) DNA in 0.01 SHE buffer, measured by ethidium displacement method; type: nucleic-acid assay
Procedure, shortened: (§4)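 Ethidium displacement in 0.01 SHE buffer with poly(dA-dT) or poly(dG-dC). Association constants corrected for quenching.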

Nucleic Acid [5] = assay: Association constant for binding to poly(dA-dT) DNA in 0.01 SHE buffer, measured by ethidium displacement method; type: nucleic-acid assay; procedure, shortened: as §4
Nucleic Acid [6] = assay: Free drug λmax in 0.1 SHE buffer at the concentration of 50 uM for equilibrium binding to calf thymus DNA
Nucleic Acid [7] = assay: Time constant describing the dissociation profile of calf thymus DNA-drug complexes in 0.1 SHE buffer at 20 degree C.; type: nucleic-acid assay; procedure, shortened: as §2
Nucleic Acid [8] = assay: Time constant describing the association profile of calf thymus DNA-drug complexes in 0.1 SHE buffer at 20 degree C after 2 min; type: nucleic-acid assay; procedure, shortened: as §3
Nucleic Acid [9] = assay: Free drug extinction coefficient in 0.1 SHE buffer at the concentration of 50 uM; 9.4 x 10 e-3 epcilonfor equilibrium binding to calf thymus DNA; conditions: Bos taurus
Nucleic Acid [10] = assay: Association constant for binding to poly(dA-dT) DNA in 0.01 SHE buffer, measured by ethidium displacement method for equilibrium binding to calf thymus DNA; type: nucleic-acid assay
Nucleic Acid [11] = assay: Association constant for binding to poly(dG-dC) DNA in 0.01 SHE buffer, measured by ethidium displacement method for equilibrium binding to calf thymus DNA; type: nucleic-acid assay
[12] = Fraction of the observed equilibrium absorbance change accounted in the kinetic analysis; procedure, shortened: as §2
Nucleic Acid [13] = assay: Percentage of the sum of the amplitudes evaluated in the kinetic experiment; type: nucleic-acid assay; conditions: Bos taurus
Nucleic Acid [14] = assay: (§5) Time constant describing the dissociation profile of calf thymus DNA-drug complexes in 0.1 SHE buffer at 20 degree C; type: nucleic-acid assay; procedure, shortened: as §2
Nucleic Acid [15] = assay: Fraction of the observed equilibrium absorbance change accounted in the kinetic analysis or binding of compound to a CT-DNA; type: functional; conditions: Bos taurus; procedure, shortened: as §2
Nucleic Acid [16] = assay: Time constant describing the association profile was studied for variation on rates with DNA-ligand ratio.; type: nucleic-acid assay; procedure, shortened: as §3
Nucleic Acid [17] = assay: Percentage of the sum of the amplitudes evaluated in the kinetic experiment for binding of compound to a calf thymus DNA; conditions: Bos taurus
Nucleic Acid [18] = assay: (§6) Fraction of the observed equilibrium absorbance change accounted in the kinetic analysis off rates with DNA-ligand ratio.; type: nucleic-acid assay; conditions: Bos taurus; procedure, shortened: as §2
Nucleic Acid [19] = assay: Time constant describing the association profile was studied for binding of compound to a (dA-dT)DNA; type: nucleic-acid assay
Nucleic Acid [20] = assay: Time constant describing the dissociation profile was studied for binding of compound to a poly(dA-dT) DNA; type: nucleic-acid assay
Nucleic Acid [21] = assay: (§7) Fraction of the observed equilibrium absorbance change accounted in the kinetic analysis on rates with DNA-ligand ratio.; type: functional; conditions: Bos taurus
Nucleic Acid [22] = assay: as §1; type: functional; conditions: Bos taurus; procedure, shortened: as §2
Nucleic Acid [23] = assay: as §6; type: functional; conditions: Bos taurus; procedure, shortened: as §2
Nucleic Acid [24] = assay: Percentage of the sum of the amplitudes evaluated in the kinetic experiment for binding of compound to a CT-DNA; type: nucleic-acid assay; conditions: Bos taurus; procedure, shortened: as §2
Nucleic Acid [25] = assay: Percentage of the sum of the amplitudes evaluated in the kinetic experiment for binding of compound to a (dI-dC)DNA; type: functional; conditions: Bos taurus
Nucleic Acid [26] = assay: Fraction of the observed equilibrium absorbance change accounted in the kinetic analysis or binding of compound to a (dG-dC)-DNA; type: nucleic-acid assay; conditions: Bos taurus
Nucleic Acid [27] = assay: Fraction of the observed equilibrium absorbance change accounted in the kinetic analysis or binding of compound to a (dA-dT)-DNA; type: functional; conditions: Bos taurus
Nucleic Acid [28] = assay: Time constant describing the dissociation profile was studied for binding of compound to a poly(dG-dC) DNA; type: nucleic-acid assay
Nucleic Acid [29] = assay: Time constant describing the dissociation profile was studied for binding of compound to a (dA-dT)DNA; type: nucleic-acid assay
Nucleic Acid [30] = assay: as §7; type: nucleic-acid assay; conditions: Bos taurus
Nucleic Acid [31] = assay: Time constant describing the association profile was studied for binding of compound to a poly(dA-dT) DNA; type: nucleic-acid assay
Nucleic Acid [32] = assay: Percentage of the sum of the amplitudes in the kinetic experiment.; type: nucleic-acid assay; conditions: Bos taurus
Nucleic Acid [33] = assay: Percentage of the sum of the amplitudes evaluated in the kinetic experiment on rates with DNA-ligand ratio.; type: functional; conditions: Bos taurus; procedure, shortened: as §3
Nucleic Acid [34] = assay: Percentage of the sum of the amplitudes evaluated in the kinetic experiment.; type: functional; conditions: Bos taurus; procedure, shortened: as §2
Nucleic Acid [35] = assay: as §5; type: nucleic-acid assay; remark: listed apart in the source
Procedure, shortened: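 Stopped-flow absorbance at 20 °C, read at the visible absorption maxima. The complex was 400 μM sonicated calf thymus DNA (nucleotide pairs) with 20 μM drug in 0.1 SHE, mixed with an equal volume of 20 mM SDS (monomer) in the same buffer. Final: 200 μM DNA bp, 10 μM drug, 10 mM SDS (1 drug : 20 bp). Exponential decay time constants were resolved.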

| Structure (SMILES) | Activity (Nucleic Acid [1]; Bos taurus) | Time constant (Nucleic Acid [2]) [ms] | Time constant (Nucleic Acid [3]) [ms] | k0 (Nucleic Acid [4]) [M⁻¹] | k0 (Nucleic Acid [5]) [M⁻¹] | λmax (nm) (Nucleic Acid [6]) | Time constant (Nucleic Acid [8]) [ms] | ε (×10^-3) (Nucleic Acid [9]) | other results |
| --- | --- | --- | --- | --- | --- | --- | --- | --- | --- |
| COc1cc(NS(C)(=O)=O)ccc1Nc1c2ccccc2nc2c(C(=O)NCCO)cccc12 | 90 and 80 | 100 | 4 | 2.4e+06 | 890000 | 441 | 31 | 10.4 | Time constant (Nucleic Acid [7]): 81 ms and 208 ms |
| Nc1c2ccccc2nc2ccccc12 | – | – | – | – | – | 399 | – | 10.1 | k0 (Nucleic Acid [10]): 1.2e+06 M⁻¹; k0 (Nucleic Acid [11]): 1.4e+06 M⁻¹; Activity [12]: 50; Relative amplitude (Nucleic Acid [13]): 15% and 12%; T1 (Nucleic Acid [14]): 3 ms; T2 (Nucleic Acid [14]): 15 ms |
| COc1cc(NS(C)(=O)=O)ccc1Nc1c2ccccc2nc2c(C(=O)NCCN(C)C)cccc12 | 62 | 110 | 5 | 6.6e+07 | 2.45e+07 | 442 | 24 | 12.9 | Activity (Nucleic Acid [15]): 62 and 97; Time constant (Nucleic Acid [16]): 5 ms; Relative amplitude (Nucleic Acid [17]): 64%; Activity (Nucleic Acid [18]): 95; Time constant (Nucleic Acid [19]): 3 ms; Time constant (Nucleic Acid [20]): 38 ms; Activity (Nucleic Acid [21]): 72; Activity (Nucleic Acid [22]): 97; Activity (Nucleic Acid [23]): 97; Relative amplitude (Nucleic Acid [24]): 41%; Relative amplitude (Nucleic Acid [25]): 78%; Activity (Nucleic Acid [26]): 76 and 99; Activity (Nucleic Acid [27]): 25 and 70; Time constant (Nucleic Acid [28]): 1640 ms and 3500 ms; Time constant (Nucleic Acid [29]): 7 ms; Activity (Nucleic Acid [30]): 62 and 60; Time constant (Nucleic Acid [31]): 16 ms |
| CN(C)CCNC(=O)c1cccc2c(N)c3ccccc3nc12 | – | – | – | – | – | 407 | – | 9.4 | k0 (Nucleic Acid [10]): 2.24e+07 M⁻¹; T1 (Nucleic Acid [3]): 4 ms; k0 (Nucleic Acid [11]): 5e+07 M⁻¹; T2 (Nucleic Acid [8]): 19 ms; T1 (Nucleic Acid [14]): 6 ms; T2 (Nucleic Acid [14]): 28 ms; T3 (Nucleic Acid [14]): 86 ms; T4 (Nucleic Acid [14]): 428 ms |
| COc1cc(NS(C)(=O)=O)ccc1Nc1c2ccccc2nc2c(C(=O)NCC(O)CO)cccc12 (configuration not stated) | 77 and 88 | 110 | 8 | 3.71e+07 | 2.51e+06 | 425 | 40 | 10.4 | – |
| CNC(=O)c1cccc2c(Nc3ccc(NS(C)(=O)=O)cc3OC)c3ccccc3nc12 | 54 and 79 | – | 2 | 1.51e+06 | 350000 | 438 | 7 | 11.6 | Relative amplitude (Nucleic Acid [32]): 52% [middle of 4 runs]; Time constant (Nucleic Acid [7]): 11 ms and 29 ms |
| COc1cc(NS(C)(=O)=O)ccc1Nc1c2ccccc2nc2c(C(=O)NCC(=O)NCCNCCO)cccc12 | – | 93 | 5 | 6.61e+07 | 2.82e+07 | 440 | 25 | 12.3 | Activity (Nucleic Acid [1]): 66; Activity (Nucleic Acid [21]): 66 and 65; Activity (Nucleic Acid [22]): 100; Relative amplitude (Nucleic Acid [33]): 33% (2×) and 48% and 37%; Activity (Nucleic Acid [30]): 74 |
| COc1cc(NS(C)(=O)=O)ccc1Nc1c2ccccc2nc2c(C(=O)NCCCN(C)C)cccc12 | 79 and 92 | 66 | 3 | 3.98e+06 | 2.34e+06 | 441 | 15 | 11.6 | Relative amplitude (Nucleic Acid [32]): 31% and 39% and 55% |
| COc1cc(NS(C)(=O)=O)ccc1Nc1c2ccccc2nc2c(C(=O)NCCCO)cccc12 | 85 and 72 | 95 | 4 | 8.12e+06 | 950000 | 439 | 32 | 10.9 | Time constant (Nucleic Acid [7]): 58 ms and 157 ms; Relative amplitude (Nucleic Acid [34]): 25% and 35% |
| COc1cc(NS(C)(=O)=O)ccc1Nc1c2ccccc2nc2ccccc12 | 48 | – | – | 260000 | 290000 | 434 | – | 12.1 | Time constant (Nucleic Acid [35]): 2 ms and 6 ms |
| COc1cc(NS(C)(=O)=O)ccc1Nc1c2ccccc2nc2c(C(=O)NCCNCCO)cccc12 | 69 | 66 | 3 | 4.9e+07 | 2.19e+07 | 441 | 18 | 11.6 | Activity (Nucleic Acid [21]): 68; Activity (Nucleic Acid [22]): 100; Activity (Nucleic Acid [30]): 69 and 60 |

Reference: ChEMBL document CHEMBL1125166, “Kinetic and equilibrium binding studies of amsacrine-4-carboxamides: a class of asymmetrical DNA-intercalating agents which bind by threading through the DNA helix” (J Med Chem, 1990)
